High-throughput results deposited in PubChem BioAssay by several laboratories.
Rad51 HR inh – blocks human Rad51 in homologous recombination. Q06609. hRad51 DNA strand exchange, fluorescence dequenching. inhibition, % at 10 µM. 200,000 tested, 0.085% active. AID 1385;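 active = inhibition above 40% at the single screening dose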;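 also: 0% = DMSO control wells and 100% = blanks with heterologous ssDNA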
Target sequence (Q06609 whole entry, looked up): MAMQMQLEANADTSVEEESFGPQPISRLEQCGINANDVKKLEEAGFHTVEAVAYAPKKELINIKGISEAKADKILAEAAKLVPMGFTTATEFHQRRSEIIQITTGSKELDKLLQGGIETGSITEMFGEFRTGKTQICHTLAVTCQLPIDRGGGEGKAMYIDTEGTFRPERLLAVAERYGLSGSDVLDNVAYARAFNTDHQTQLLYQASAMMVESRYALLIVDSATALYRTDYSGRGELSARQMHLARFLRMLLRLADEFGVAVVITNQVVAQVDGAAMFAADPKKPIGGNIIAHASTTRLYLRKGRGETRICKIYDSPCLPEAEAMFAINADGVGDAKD
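Test system – preformed human Rad51 ssDNA filaments · Reagent – Donor/quencher-labelled 47-bp dsDNA substrate · Incubation – 37 °C 15-min filament assembly, 30-min compound preincubation, 15-min exchange · Signal – FRET fluorescence dequenching, excitation 485 nm, emission 520 nm · Read-out – percent inhibition from fluorescence, normalised to plate control and blank means · Benchmarks – plate control and blank wells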
Arbovirus anti – antivirals against arbovirus infection; arbovirus infection cell-based antiviral screen; inhibition, % at 10 µM; 200,000 tested, 0.37% active; AID 1251; in the data active = inhibition above about 30%
Measles CPE – protection of cells from measles virus; Measles virus-infected cells, CPE protection, absorbance; 140,000 tested, 1.5% active; protection (pct of control), % at 4 µM; in the data active = protection mostly above about 24%, no sharp cut-off; inactive = mostly below about 26%
Yeast life ext – yeast lifespan extension; inhibition of the nicotinamide effect, % at 10 µM; 130,000 tested, 0.68% active; S. cerevisiae growth with nicotinamide, OD615; deaD strain in restrictive glucose medium;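 active = inhibition above a set limit, placed 3 SD over the median of all compounds, cut at about 26% in these data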;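 also: 0% = nicotinamide-treated wells and 100% = cells grown without nicotinamide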
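System: Modified budding yeast, DeaD strain | Buffer or medium: Restrictive glucose medium | Also added: 1.5 mM nicotinamide | Doses: 10 µM single point, 0.25% DMSO | Schedule: 48 h compound exposure at 30 °C, humidified | Detection: Absorbance at 615 nm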
HMGR II inh – E. faecalis class II HMG-CoA reductase inhibition; purified E. faecalis HMGR, NADPH absorbance 340 nm kinetic; inhibition, % at 10 µM; 190,000 tested, 0.41% active;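 active = inhibition above a set limit, the median over all tested compounds plus 3 SD, cut at about 9.5% in these data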;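 also: enzyme runs in reverse so mevalonate oxidation gives rising NADPH absorbance; 0% = complete reaction with DMSO and 100% = background rate lacking mevalonate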
Yeast growth inh – yeast BB579 growth reduction in restrictive medium. 140,000 tested, 0.51% active. inhibition, % at 10 µM. S. cerevisiae BB579 growth, OD615, 48 h. AID 804;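 active = inhibition above a set limit, 3 SD over the mean compound inhibition, cut at about 44% in these data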
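Test system: S. cerevisiae DeaD strain BB579 yeast; Medium: restrictive CSMM-D medium; Compound: one dose, 10 µM compound with 0.25% DMSO; Incubation: 4 h cell preincubation, 48 h compound exposure, 30 °C humidified; Signal: OD at 615 nm; Benchmarks: amphotericin B at 10 µg/mL as positive control.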
Active calls of the source: *; · = no result shown. Compounds with a hit are over-represented: about 2.4% of the library has one in this group of screens.

SMILES	Rad51 HR inh	Arbovirus anti	Measles CPE	Yeast life ext	HMGR II inh	Yeast growth inh
CCOc1ccc(-n2c(=S)sc3c(=O)[nH]c(SCC(=O)NC(C)CC)nc32)cc1 (configuration not stated)	1	7	5	3	1	-22
CCC(C)(C)C(=O)Nc1cc([N+](=O)[O-])ccc1F	-5	-1	41	5	12*	-21
CCN(CC)S(=O)(=O)c1ccc(S(=O)(=O)N2CCCC2)cc1	7	17	·	·	9.9*	·
CCOC(=O)c1c(NC(=S)Nc2ccc(OCC)cc2)sc2c1CCN(C)C2	-172	·	·	·	·	·
CCOC(=O)C(=Cc1ccc(-n2ccnc2)cc1)C(=O)OCC	-3	4	·	·	1	·
O=C(/C=C/c1ccccc1)NC(NC(=S)Nc1ccc(C(=O)O)cc1)C(Cl)(Cl)Cl (configuration not stated)	-10	-1	45*	-5	-3	-8
CCOC(=O)N1CCC(NC(=O)C2CCCCN2S(=O)(=O)c2ccc(F)cc2)CC1 (configuration not stated)	-7	5	34*	-2	-7	-15
NC(=O)CC[C@@H]1NC(=O)[C@H](Cc2ccc(O)cc2)NC(=O)c2cc([N+](=O)[O-])cc(F)c2OCC[C@@H](C(N)=O)NC1=O	2	0	31*	8	-2	-23
CN(CCO)c1cc(NCCCN2CCC(Cc3ccccc3)CC2)c2nonc2c1[N+](=O)[O-]	24	-14	·	·	14*	·
O=C(Nc1ccccc1)OC1CCC2CC1CCC2OC(=O)Nc1ccccc1 (configuration not stated)	-1	-20	5	-1	-6	-11
Cc1ccc(-c2nn(CC(=O)N3CCOCC3)c(=O)c3ccccc23)cc1S(=O)(=O)N(C)C	9	·	·	·	·	·
COc1cc([N+](=O)[O-])cc(/C=N/NC(=O)CSc2nnc(-c3ccccc3)n2C)c1O	29	·	·	·	·	·
O=C(CSc1ncn[nH]1)CSc1ncn[nH]1	38	4	·	·	-4	·
N#C/C(C(N)=O)=c1/ccc2c(c1)N1C3=C(CCCC3)CC3CCCCC31N=2 (configuration not stated)	-27	-33	11	37*	1	-19
COc1cc(OC)cc(C(=O)NCCCN2CCN(CCCNC(=O)c3cc(OC)cc(OC)c3)CC2)c1	-2	4	16	41*	2	-23
CC(C)C(C(=O)O)N1C(=O)/C(=C/c2cccn2C)SC1=S (configuration not stated)	-89	3	9	42*	1	-34
CC(C)(C)NC(=O)CN(C(=O)CSc1nnc(COc2ccccc2)o1)c1cccc(F)c1	1	-11	31*	-15	-2	-6
O=C(NC1CCCC1)C(c1ccccn1)N(C(=O)c1csnn1)C1CC1 (configuration not stated)	-6	6	86*	-24	-3	-26
CCC(=O)NC(=S)N1CCN(c2ccc([N+](=O)[O-])cc2Cl)CC1	-9	4	29*	-7	-6	0
CS(=O)(=O)c1nsc2nc(=O)c(/C=C3\C=Nc4ccccc43)c(N)n12	-5	46*	·	·	1	·
Cc1cc(C)n(C(=O)Cn2nc([N+](=O)[O-])c(Br)c2C)n1	3	9	·	·	5	·
CCOC(=O)C(=NCCCN(C)C)NNc1ccc(Br)cc1	·	-25	8	-10	-1	92*
CCOC(=O)CSc1nnc(-c2ccco2)n1-c1ccccc1	-4	-5	23	-8	-11	-49
CC1(NC(=S)Nc2ccccc2)CCS(=O)(=O)C1 (configuration not stated)	1	·	·	·	·	·
Cc1cc(=O)n(-c2ccc(C(=O)O)cc2)[nH]1	3	9	·	·	-2	·
SMILES	Rad51 HR inh	Arbovirus anti	Measles CPE	Yeast life ext	HMGR II inh	Yeast growth inh
COCCn1c(-c2ccc(Cl)cc2)cnc1SCC(=O)NCc1cccs1	-2	58*	4	-12	-3	-22
COc1cc2c(cc1OC)C(c1ccc3c(c1)OCO3)C1=C(CC(C)(C)CC1=O)N2 (configuration not stated)	·	-5	25*	0	-4	-13
CSCCC(NC(=O)c1cccc([N+](=O)[O-])c1)C(=O)O (configuration not stated)	·	-6	18	-2	-5	-12
CCCC(=Nc1ccc(N)cc1)C1=C(O)C(C(=O)OC)C(C)(C)CC1=O (configuration not stated)	-4	-14	1	44*	-8	-4
CCCCCCNC(=O)c1c(O)c2ccccc2[nH]c1=O	7	-9	14	36*	-1	-71
Cn1nnc2cc(C(=O)NC3CC3)ccc21	6	-1	5	-14	-9	-25
Cc1ccc(OC2=NS(=O)(=O)c3ccccc32)cc1	2	-7	28*	-6	1	-44
O=C(COc1ccc2ccccc2c1)N1CCN(C(=O)c2ccco2)CC1	·	7	·	·	10*	·
Cc1csc(SCCn2c(N3CCOCC3)nc3c2c(=O)[nH]c(=O)n3C)n1	-5	1	22	-3	-5	-7
CC(=O)Nc1ccc(SCC(=O)c2cc(C)n(CC(F)(F)F)c2C)cc1	5	7	23	-1	-7	9
C=CCn1c(CNC(=O)c2cccs2)nnc1SCc1ccc(Cl)cc1Cl	-5	63*	27	5	5	-5
CCN(C(=O)Cc1c(C(=O)O)n(C)c2ccccc12)c1ccc(F)cc1	-100	-5	·	·	-5	·
CC(=O)c1c(C(C)=O)c(C)n(NC(=O)c2cccnc2)c1C	-7	0	9	46*	-3	-43
COc1cccc(NC(=O)COC(=O)c2nc3nccc(C)n3n2)c1	6	1	76*	-7	0	-24
CCc1ccc(OCC(=O)N/N=C\c2ccco2)c([N+](=O)[O-])c1	-22	2	3	0	-1	-26
O=C1NN(c2ccc(F)cc2)C(=O)/C1=C\c1cnn(-c2ccccc2)c1	·	-38	·	·	-6	·
CC(C)CC(NC(N)=O)C(=O)NCc1ccccc1Cl (configuration not stated)	3	-2	·	·	6	·
COc1ccc(-n2cc(C(=O)Nc3cc([N+](=O)[O-])ccc3OC)c3ccccc3c2=O)cc1	6	-1	30	-4	-7	-8
COC(=O)C1=C(C)NC(C)=C(C(=O)OC)C1C1CC=CCC1 (configuration not stated)	-14	-4	9	·	15*	-25
CCOC(=O)C1=C(C)NC(=O)NC1C1CC=CCC1 (configuration not stated)	-7	-1	21	-9	-4	-54
COc1cccc2[nH]c3c(Cl)ncnc3c12	-8	11	11	-7	-4	7
O=C1NC2(CCSC2)C(=O)N1CC(=O)N(Cc1ccccc1)C1CCS(=O)(=O)C1 (configuration not stated)	-9	·	·	·	·	·
O=C(CSc1ncnc2ccccc12)NCC(=O)c1ccccc1	25	-1	·	·	-1	·
COC(=O)c1cc(=O)n(Cc2cccs2)c(=Nc2ccc(F)cc2)s1	-4	-22	·	·	-2	·
COc1ccc(NC(=O)CN(c2ccccc2)S(=O)(=O)N(C)C)cc1Cl	-8	-3	·	·	-3	·
